Source: paper PMC10685179 (RSC Advances, 2023)
Converted amounts (≈) assume the structure as drawn. Residues, ends and D or L forms follow the SMILES beside them. *: point of attachment. βNA = c1ccc2cc(N*)ccc2c1

Legend:
E. coli Kam3-AcrB = experiment: Ethidium bromide; format: cell-based; conditions: phosphonates 0.06 to 2 μg mL^−1; PaβN 20 μg mL^−1
Method in brief: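 E. coli Kam3-AcrB (pSYC plasmid encoding AcrB) was grown to mid-log phase in TS broth and pelleted at 5000×g for 5 min at 4 °C. Cells were washed twice in PBS pH 7.4 and adjusted to OD600 ≈0.5. Cells were treated with phosphonates (0.06–2 μg mL−1) or 0.1% DMSO for 12 h, then combined with EtBr, 25 mM glucose (final) and PaβN 20 μg mL−1. Fluorescence was read over 38 min, […], as RFU.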

C. tropicalis KA205 [1] = experiment: Agar well-diffusion, inhibition zone; format: cell-based, Candida tropicalis; conditions: for zone of inhibition at 10 µM: Candida tropicalis, KA205, read-out: Average diameter of inhibition zone (ZI)
Method in brief: (§1)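 Clinical MDR isolates from complicated UTI patients. Suspensions were made in Tryptic Soya and Sabouraud broths from subcultures on Tryptic Soya and Sabouraud agar plates. Agar well diffusion followed CLSI guidelines, with test compounds applied at 10 μM in DMSO. Fosfomycin and fluconazole were positive controls and DMSO the negative control. Zone diameters were read in mm, in triplicate.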

P. mirabilis KA320 [2] = experiment: Agar well-diffusion, inhibition zone; format: cell-based, Proteus mirabilis
Method in brief: as §1

E. faecalis KA247 [3] = experiment: Agar well-diffusion, inhibition zone; format: cell-based, Enterococcus faecalis
Method in brief: as §1

C. albicans KA205 [4] = experiment: Broth microdilution MIC and MFC; format: cell-based; conditions: Candida albicans; for MIC: KA205, 24 h; for MFC: KA205, read-out: MFC/MIC
E. coli KA780 [5] = experiment: Broth microdilution MIC and MBC; format: cell-based; conditions: Escherichia coli; for MIC: KA780, 24 h; for MBC: KA780, read-out: MBC/MIC
S. aureus KA112 [6] = experiment: Broth microdilution MIC and MBC; format: cell-based; conditions: Staphylococcus aureus; for MIC: KA112, 24 h; for MBC: KA112, read-out: MBC/MIC
C. albicans KA205 [7] = experiment: Agar well-diffusion, inhibition zone; format: cell-based, Candida albicans; conditions: for zone of inhibition at 10 µM: Candida albicans, KA205, read-out: Average diameter of inhibition zone (ZI)
Method in brief: as §1

E. coli KA780 [8] = experiment: Agar well-diffusion, inhibition zone; format: cell-based, Escherichia coli
Method in brief: as §1

bacterial isolates [9] = experiment: Broth microdilution MIC/MBC, bacterial panel; format: cell-based; conditions: pyrrole 6b versus thiophene 6a; bacteria
P. mirabilis KA320 [10] = experiment: Broth microdilution MIC and MBC; format: cell-based; conditions: Proteus mirabilis; for MIC: KA320, 24 h; for MBC: KA320, read-out: MBC/MIC
E. faecalis KA247 [11] = experiment: Broth microdilution MIC and MBC; format: cell-based; conditions: Enterococcus faecalis, KA247, 24 h
C. tropicalis KA205 [12] = experiment: Broth microdilution MIC and MFC; format: cell-based; conditions: Candida tropicalis; for MIC: KA205, 24 h; for MFC: KA205, read-out: MFC/MIC
S. aureus KA112 [13] = experiment: Agar well-diffusion, inhibition zone; format: cell-based, Staphylococcus aureus
Method in brief: as §1

[14] = test system: MDR bacterial and fungal isolates; experiment: Broth microdilution MIC/MBC/MFC, whole panel; format: cell-based; conditions: bactericidal/fungicidal if MBC or MFC not greater than four times the MIC
fungal isolates [15] = experiment: Time-kill kinetics, fungal isolates; format: cell-based; conditions: at MIC
Method in brief: (§2)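 Untreated organisms served as controls. Bacteria were sampled at 0, 2, 4, 6, 8, 12, 18 and 24 h, and fungi at 0, 2, 4, 6, 8, 18, 24 and 48 h. Counts were made by plate count and plotted as log10 CFU mL−1 versus time.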

fungal isolates [16] = experiment: Agar well-diffusion, inhibition zone, fungal panel; format: cell-based
Method in brief: as §1

fungal isolates [17] = experiment: Broth microdilution MIC/MFC, fungal panel; format: cell-based
bacterial isolates [18] = experiment: Time-kill kinetics, bacterial isolates; format: cell-based; conditions: at MIC
Method in brief: as §2

P. mirabilis KA320 [19] = experiment: Checkerboard microdilution synergy with fosfomycin; format: cell-based, Proteus mirabilis
S. aureus KA112 [20] = experiment: Checkerboard microdilution synergy with fosfomycin; format: cell-based, Staphylococcus aureus
[21] = Physical and chemical stability after gamma irradiation; format: physicochemical; conditions: gamma radiation 3.0 kGy to 20.0 kGy
Method in brief: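 Compound powders in sterile tubes were irradiated by a 60Co source at 3.0, 5.0, 7.0, 10.0, 15.0 and 20.0 kGy, at a dose rate of 0.9 kGy h−1. Non-irradiated and irradiated samples were checked for physical and chemical changes by UV-VIS spectrophotometry at 560 nm.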

C. tropicalis KA205 [22] = experiment: Checkerboard microdilution synergy with fluconazole; format: cell-based, Candida tropicalis
[23] = test system: fosfomycin-resistant (FO-R) E. coli KA780; experiment: SEM of outer membrane integrity; format: cell-based; conditions: at MIC, compared with DMSO
E. coli KA780 [24] = experiment: Checkerboard microdilution synergy with fosfomycin; format: cell-based, Escherichia coli
C. albicans KA205 [25] = experiment: Checkerboard microdilution synergy with fluconazole; format: cell-based, Candida albicans
[26] = test system: BNL: mouse normal liver cells; experiment: SRB cytotoxicity assay on normal cells; format: cell-based
Method in brief: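 Mouse normal liver BNL cells were grown in DMEM with 10% heat-inactivated FBS, penicillin and streptomycin, at 37 °C in 5% CO2. […] SRB assay: 10% TCA fixation at 4 °C for 1 h, 0.4% SRB for 10 min at room temperature, 1% acetic acid washes, 10 mM Tris solubilisation, absorbance at 540 nm. Mean of three, with SD.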

MDR microbial isolates = experiment: Time-kill kinetics, whole panel; format: cell-based; conditions: all pathogenic isolates
Method in brief: as §2

E. faecalis KA247 [27] = experiment: Checkerboard microdilution synergy with fosfomycin; format: cell-based, Enterococcus faecalis
E. coli MurA enzyme = E. coli MurA enzyme (Escherichia coli, UniProt P0A749); experiment: MurA enzyme inhibition assay; format: biochemical
[28] = 10 μM (DMSO), mean of three ± SEM

Chain of E. coli MurA enzyme (P0A749 whole entry): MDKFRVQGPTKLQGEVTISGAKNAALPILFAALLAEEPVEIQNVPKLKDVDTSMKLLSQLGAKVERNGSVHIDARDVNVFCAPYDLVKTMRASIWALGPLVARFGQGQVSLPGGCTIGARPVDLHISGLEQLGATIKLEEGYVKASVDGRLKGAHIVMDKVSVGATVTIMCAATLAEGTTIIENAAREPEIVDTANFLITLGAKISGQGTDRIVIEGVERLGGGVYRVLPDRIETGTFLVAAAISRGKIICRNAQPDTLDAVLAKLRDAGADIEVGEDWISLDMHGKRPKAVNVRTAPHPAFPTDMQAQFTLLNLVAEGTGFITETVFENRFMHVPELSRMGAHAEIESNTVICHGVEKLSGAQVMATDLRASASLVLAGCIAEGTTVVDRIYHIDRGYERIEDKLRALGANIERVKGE

For `NC(N)=NCCC[C@H](NC(=O)[C@@H](N)Cc1ccccc1)C(=O)Nc1ccc2ccccc2c1` [PAβN] (H-Phe-Arg-βNA), the EtBr accumulation (E. coli Kam3-AcrB) was “increases the accumulation of EtBr”.

With `O=[N+]([O-])c1ccc(-c2nn(-c3ccccc3)c3sc(NC(c4ccc[nH]4)P(=O)(Oc4ccccc4)Oc4ccccc4)nc23)cc1` (stereo not drawn) [Compound 6b, Diphenyl(((3-(4-nitrophenyl)-1-phenyl-1H-pyrazolo[4,3-d]thiazol-5-yl)amino)(1H-pyrrol-2-yl)methyl)phosphonate] the zone of inhibition at 10 µM (C. tropicalis KA205 [1]) was 21 ± 0.7 mm, the zone of inhibition at 10 µM (P. mirabilis KA320 [2]; Proteus mirabilis, KA320, read-out: Average diameter of inhibition zone (ZI)) was 22 ± 0.12 mm and the zone of inhibition at 10 µM (E. faecalis KA247 [3]; Enterococcus faecalis, KA247, read-out: Average diameter of inhibition zone (ZI)) was 22 ± 0.55 mm. The MIC (C. albicans KA205 [4]) was 0.25 µg/mL (≈ 0.385 µM), the MFC (C. albicans KA205 [4]) was 1 µg/mL (≈ 1.54 µM) and the MIC (E. coli KA780 [5]) was 0.125 µg/mL (≈ 0.193 µM). The MBC (E. coli KA780 [5]) was 0.5 µg/mL (≈ 0.771 µM), the MIC (S. aureus KA112 [6]) was 0.125 µg/mL (≈ 0.193 µM) and the MBC (S. aureus KA112 [6]) was 0.5 µg/mL (≈ 0.771 µM). For the same compound, the zone of inhibition at 10 µM (C. albicans KA205 [7]) was 21 ± 0.91 mm, the zone of inhibition at 10 µM (E. coli KA780 [8]; Escherichia coli, KA780, read-out: Average diameter of inhibition zone (ZI)) was 24 ± 0.86 mm and the “higher activity by MIC” value (bacterial isolates [9]) was ~8 folds. The MIC (P. mirabilis KA320 [10]) was 0.25 µg/mL (≈ 0.385 µM), the MBC (P. mirabilis KA320 [10]) was 1 µg/mL (≈ 1.54 µM) and the MIC (E. faecalis KA247 [11]) was 0.25 µg/mL (≈ 0.385 µM). The MIC (C. tropicalis KA205 [12]) was 0.5 µg/mL (≈ 0.771 µM), the MFC (C. tropicalis KA205 [12]) was 1 µg/mL (≈ 1.54 µM) and the zone of inhibition at 10 µM (S. aureus KA112 [13]; Staphylococcus aureus, KA112, read-out: Average diameter of inhibition zone (ZI)) was 23 ± 0.77 mm.

For `OC(Cn1cncn1)(Cn1cncn1)c1ccc(F)cc1F` [FCA, fluconazole, reference compound], the zone of inhibition at 10 µM (C. tropicalis KA205 [1]) was 17 ± 0.15 mm, the bactericidal/fungicidal effect [14] was “bactericidal and fungicidal activities” and the “time of maximum killing rate / maximum reduction in cell counts” value (fungal isolates [15]) was 48 h. The MIC (C. albicans KA205 [4]) was 2 µg/mL (≈ 6.53 µM), the MFC (C. albicans KA205 [4]) was 1 µg/mL (≈ 3.27 µM) and the zone of inhibition at 10 µM (fungal isolates [16]) was 17 mm. For the same compound, the zone of inhibition at 10 µM (C. albicans KA205 [7]) was 17 ± 0.99 mm, the MFC (fungal isolates [17]) was 2 µg/mL (≈ 6.53 µM) and the MIC (C. tropicalis KA205 [12]) was 4 µg/mL (≈ 13.1 µM). The MFC (C. tropicalis KA205 [12]) was 0.5 µg/mL (≈ 1.63 µM).

In the case of `CN(C)c1ccc(C(Nc2nc3c(-c4ccc([N+](=O)[O-])cc4)nn(-c4ccccc4)c3s2)P(=O)(Oc2ccccc2)Oc2ccccc2)cc1` (stereo not drawn) [Compound 5b, Diphenyl((4-(dimethylamino)phenyl)((3-(4-nitrophenyl)-1-phenyl-1H-pyrazolo[4,3-d]thiazol-5-yl)amino)methyl)phosphonate], the “Average diameter of inhibition zone (ZI)” value (C. tropicalis KA205 [1]; [28]) is reported as 21 ± 0.32 mm, the “time of maximum killing rate” value (bacterial isolates [18]) is reported as 8 h and the “time of maximum killing rate / maximum reduction in cell counts” value (fungal isolates [15]) is reported as 18 h. For the same compound, the combination effect (P. mirabilis KA320 [19]) was “S (FICI ≤ 0.5 (synergism))”, the “Fractional inhibitory concentration index (ΣFICI)” value (P. mirabilis KA320 [19]; combination with fosfomycin) was 0.25 and the “Average diameter of inhibition zone (ZI)” value (P. mirabilis KA320 [2]; [28]) was 23 ± 0.78 mm. For the same compound, the combination effect (S. aureus KA112 [20]) was “S (FICI ≤ 0.5 (synergism))”, the “Fractional inhibitory concentration index (ΣFICI)” value (S. aureus KA112 [20]; combination with fosfomycin) was 0.5 and the “physical changes (odor, color, clarity, solubility, and form) after irradiation” value [21] was “no changes occurred”. For the same compound, the “stability of the chemical structure after irradiation” value ([21]; UV-VIS spectrophotometer) was “confirmed the stability of the chemical structure”, the “Average diameter of inhibition zone (ZI)” value (E. faecalis KA247 [3]; [28]) was 23 ± 0.88 mm and the combination effect (C. tropicalis KA205 [22]) was “P (0.5 < FICI > 1 (partial synergism))”. For the same compound, the “Fractional inhibitory concentration index (ΣFICI)” value (C. tropicalis KA205 [22]; combination with fluconazole) was 0.75, the “effect on outer membrane (SEM image)” value [23] was “perturbation in the membrane and distinct ruptures of the OM integrity” and the MIC (C. albicans KA205 [4]) was 0.125 µg/mL (≈ 0.178 µM). For the same compound, the MFC (C. albicans KA205 [4]) was 1 µg/mL (≈ 1.42 µM), the MIC (E. coli KA780 [5]) was 0.06 µg/mL (≈ 0.0854 µM) and the MBC (E. coli KA780 [5]) was 0.5 µg/mL (≈ 0.712 µM). For the same compound, the combination effect (E. coli KA780 [24]) was “S (FICI ≤ 0.5 (synergism))”, the “Fractional inhibitory concentration index (ΣFICI)” value (E. coli KA780 [24]; combination with fosfomycin) was 0.25 and the combination effect (C. albicans KA205 [25]) was “P (0.5 < FICI > 1 (partial synergism))”. The “Fractional inhibitory concentration index (ΣFICI)” value (C. albicans KA205 [25]; combination with fluconazole) was 0.75, the MIC (S. aureus KA112 [6]) was 0.06 µg/mL (≈ 0.0854 µM) and the MBC (S. aureus KA112 [6]) was 1 µg/mL (≈ 1.42 µM). For the same compound, the IC50 [26] was > 100 µM, the “Average diameter of inhibition zone (ZI)” value (C. albicans KA205 [7]; [28]) was 22 ± 0.22 mm and the “Average diameter of inhibition zone (ZI)” value (E. coli KA780 [8]; [28]) was 25 ± 0.00 mm. The “microbial reduction relative to the initial inoculum” value (MDR microbial isolates) was ≥ 3 log10, the combination effect (E. faecalis KA247 [27]) was “S (FICI ≤ 0.5 (synergism))” and the “Fractional inhibitory concentration index (ΣFICI)” value (E. faecalis KA247 [27]; combination with fosfomycin) was 0.5. For the same compound, the MIC (P. mirabilis KA320 [10]) was 0.25 µg/mL (≈ 0.356 µM), the MBC (P. mirabilis KA320 [10]) was 0.5 µg/mL (≈ 0.712 µM) and the MIC (E. faecalis KA247 [11]) was 0.125 µg/mL (≈ 0.178 µM). For the same compound, the MIC (C. tropicalis KA205 [12]) was 0.5 µg/mL (≈ 0.712 µM), the MFC (C. tropicalis KA205 [12]) was 0.5 µg/mL (≈ 0.712 µM) and the “Average diameter of inhibition zone (ZI)” value (S. aureus KA112 [13]; [28]) was 24 ± 0.03 mm. The IC50 (E. coli MurA enzyme; IC50, preincubation 0 min) was 45 µM, the IC50 (E. coli MurA enzyme; IC50, preincubation 10 min) was 4.5 µM and the “RA (residual activity)” value (E. coli MurA enzyme; at 100 μM, preincubation 10 min) was 4 ± 0.55%. It also gave a remaining activity at 100 µM (E. coli MurA enzyme; read-out: RA (residual activity), at 100 μM, preincubation 10 min) of 7%.
